Results collected from several papers.
Compare with care: the assays were run in different laboratories.

Structure (SMILES)	species	sample	route	dose	notes	endpoint	result
O=C(COc1ccc(Cl)cc1)NC12CC(c3nnc([C@H]4C[C@@H](OC(F)(F)F)C4)o3)(C1)C2	human	plasma	oral	200 mg	multiple doses, once daily, steady state, healthy volunteers	AUC	242 µM·h
COc1ccc(F)cc1C(=O)NCc1ccc(-c2nn([C@@H](C)C(F)(F)F)c(N)c2C(N)=O)cc1	human	plasma	oral	200 mg	single dose	AUC(0-inf)	80800 ng·h/mL
COc1ccc(-c2c(Nc3ccccn3)[nH]c3c(C4=CCCCC4)c(-c4ccccc4)nn3c2=O)cc1	human	plasma	oral	400 mg once daily	multiple doses, steady state, patients	AUC(0-t)	57300 ng·h/mL
CC(=O)N(C)[C@H]1CCN(C(=O)c2cnc3c(c2)C[C@](C)(c2ccc(F)cc2)N3)C1	male human	plasma	oral	15 mg	multiple doses, once daily, steady state	AUC(0-t)	1.97 µM·h
CC(C)[C@@H](CS(=O)(=O)C(C)C)N1C(=O)[C@@](C)(CC(=O)O)C[C@H](c2cccc(Cl)c2)[C@H]1c1ccc(Cl)cc1	FVB mouse	brain	oral	20 mg/kg		unbound tissue/plasma ratio	0.005
NCc1cc2c(cc1F)C(=O)N(C1CCC(=O)NC1=O)C2 (centres unmarked)	male cynomolgus monkey	plasma	oral	0.3 mg/kg		Tmax	2 h
COc1ccc2c(c1)CN(C(=O)CCN1CCC(Cc3ccccc3)CC1)CC[S@@+]2[O-]	male human	plasma	intravenous	0.6 mg/kg	healthy volunteers	AUC(0-t)	3180 ng·h/mL
CC(C)n1c(C2CCNCC2)nc2c([N+](=O)[O-])c(Br)c(Br)cc21	human	plasma	oral	125 mg	patients	AUC(0-t)	1760 ng·h/mL
